Data: ChEMBL document CHEMBL1157895, “Truxillic acid derivatives act as peroxisome proliferator-activated receptor gamma activators” (Bioorg Med Chem Lett, 2010)
pEC50: −log10 of the molar value. Calls of active or inactive are those of the source. The calls are words filed in the database; no cut-off is given here.

Each molecule was assayed against T1, Peroxisome proliferator-activated receptor delta (Homo sapiens) (UniProt Q03181) (assay: Agonist activity at human PPARdelta at 10 uM by Gal4 transactivation assay relative to pioglitazone).
T1 sequence (whole entry): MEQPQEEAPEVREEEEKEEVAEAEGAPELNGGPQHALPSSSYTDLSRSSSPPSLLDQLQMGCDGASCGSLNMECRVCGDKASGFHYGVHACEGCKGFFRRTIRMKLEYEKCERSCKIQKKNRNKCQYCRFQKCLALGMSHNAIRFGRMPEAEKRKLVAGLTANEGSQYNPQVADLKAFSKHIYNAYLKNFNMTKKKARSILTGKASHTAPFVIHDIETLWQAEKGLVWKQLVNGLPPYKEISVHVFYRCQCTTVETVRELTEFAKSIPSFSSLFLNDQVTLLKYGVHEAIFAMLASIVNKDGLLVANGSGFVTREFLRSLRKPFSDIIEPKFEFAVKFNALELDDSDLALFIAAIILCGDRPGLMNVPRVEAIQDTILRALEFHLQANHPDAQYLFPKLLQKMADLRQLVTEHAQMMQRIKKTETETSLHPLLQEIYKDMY
Assay type: functional

Activity | Structure (SMILES)
inactive | Cc1ccccc1OC(=O)C1C(c2ccccc2)C(C(=O)O)C1c1ccccc1 (stereo not given)
inactive | CC(C)OC(=O)C1C(c2ccccc2)C(C(=O)O)C1c1ccccc1 (stereo not given)
inactive | O=C(O)C1C(c2ccccc2)C(C(=O)Oc2ccc(O)cc2)C1c1ccccc1 (stereo not given)
inactive | COC(=O)C1C(c2ccccc2)C(C(=O)OC)C1c1ccccc1 (stereo not given)
inactive | O=C(O)C1C(c2ccccc2)C(C(=O)OCCO)C1c1ccccc1 (stereo not given)
inactive | COC(=O)C1C(c2ccccc2)C(C(=O)OCc2ccccc2)C1c1ccccc1 (stereo not given)
inactive | O=C(O)C1C(c2ccccc2)C(C(=O)N2CCCCC2)C1c1ccccc1 (stereo not given)
inactive | CC(C)CCOC(=O)C1C(c2ccccc2)C(C(=O)O)C1c1ccccc1 (stereo not given)
inactive | Cc1cccc(OC(=O)C2C(c3ccccc3)C(C(=O)O)C2c2ccccc2)c1 (stereo not given)
inactive | O=C(O)C1C(c2ccccc2)C(C(=O)O)C1c1ccccc1 (stereo not given)
inactive | CCCCCCOC(=O)C1C(c2ccccc2)C(C(=O)O)C1c1ccccc1 (stereo not given)
inactive | O=C(O)C1C(c2ccccc2)C(C(=O)N2CCOCC2)C1c1ccccc1 (stereo not given)
inactive | CCCCCCCOC(=O)C1C(c2ccccc2)C(C(=O)O)C1c1ccccc1 (stereo not given)
inactive | CCCCCCCCOC(=O)C1C(c2ccccc2)C(C(=O)O)C1c1ccccc1 (stereo not given)
inactive | O=C(O)C1C(c2ccccc2)C(C(=O)OCCCO)C1c1ccccc1 (stereo not given)
inactive | CCC(C)OC(=O)C1C(c2ccccc2)C(C(=O)O)C1c1ccccc1 (stereo not given)

The molecules below were run against T2, Peroxisome proliferator-activated receptor alpha (Homo sapiens) (UniProt Q07869) (assay: Agonist activity at human PPARalpha at 10 uM by Gal4 transactivation assay relative to pioglitazone).
T2 sequence (whole entry): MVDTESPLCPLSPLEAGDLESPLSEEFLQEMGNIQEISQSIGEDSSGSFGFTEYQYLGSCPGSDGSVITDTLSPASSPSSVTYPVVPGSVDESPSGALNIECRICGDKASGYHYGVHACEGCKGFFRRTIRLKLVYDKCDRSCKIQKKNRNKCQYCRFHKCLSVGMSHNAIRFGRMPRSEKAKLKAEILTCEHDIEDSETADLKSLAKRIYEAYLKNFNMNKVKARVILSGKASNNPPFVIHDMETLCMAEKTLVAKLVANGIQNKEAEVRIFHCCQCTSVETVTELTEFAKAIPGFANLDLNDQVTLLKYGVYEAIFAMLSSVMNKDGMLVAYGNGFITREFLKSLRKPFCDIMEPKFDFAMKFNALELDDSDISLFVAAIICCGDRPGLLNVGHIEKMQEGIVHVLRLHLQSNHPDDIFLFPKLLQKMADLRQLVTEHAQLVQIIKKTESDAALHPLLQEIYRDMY
Assay type: functional

Activity | Structure (SMILES)
inactive | Cc1ccccc1OC(=O)C1C(c2ccccc2)C(C(=O)O)C1c1ccccc1 (stereo not given)
inactive | CC(C)OC(=O)C1C(c2ccccc2)C(C(=O)O)C1c1ccccc1 (stereo not given)
inactive | O=C(O)C1C(c2ccccc2)C(C(=O)Oc2ccc(O)cc2)C1c1ccccc1 (stereo not given)
inactive | COC(=O)C1C(c2ccccc2)C(C(=O)OC)C1c1ccccc1 (stereo not given)
inactive | O=C(O)C1C(c2ccccc2)C(C(=O)OCCO)C1c1ccccc1 (stereo not given)
inactive | COC(=O)C1C(c2ccccc2)C(C(=O)OCc2ccccc2)C1c1ccccc1 (stereo not given)
inactive | O=C(O)C1C(c2ccccc2)C(C(=O)N2CCCCC2)C1c1ccccc1 (stereo not given)
inactive | CC(C)CCOC(=O)C1C(c2ccccc2)C(C(=O)O)C1c1ccccc1 (stereo not given)
inactive | Cc1cccc(OC(=O)C2C(c3ccccc3)C(C(=O)O)C2c2ccccc2)c1 (stereo not given)
inactive | O=C(O)C1C(c2ccccc2)C(C(=O)O)C1c1ccccc1 (stereo not given)
inactive | CCCCCCOC(=O)C1C(c2ccccc2)C(C(=O)O)C1c1ccccc1 (stereo not given)
inactive | O=C(O)C1C(c2ccccc2)C(C(=O)N2CCOCC2)C1c1ccccc1 (stereo not given)
inactive | CCCCCCCOC(=O)C1C(c2ccccc2)C(C(=O)O)C1c1ccccc1 (stereo not given)
inactive | CCCCCCCCOC(=O)C1C(c2ccccc2)C(C(=O)O)C1c1ccccc1 (stereo not given)
inactive | O=C(O)C1C(c2ccccc2)C(C(=O)OCCCO)C1c1ccccc1 (stereo not given)
inactive | CCC(C)OC(=O)C1C(c2ccccc2)C(C(=O)O)C1c1ccccc1 (stereo not given)

These molecules were tested against T3, Peroxisome proliferator-activated receptor gamma (Homo sapiens) (UniProt P37231) (assay: (§1) Agonist activity at human PPARgamma at 10 uM by Gal4 transactivation assay relative to pioglitazone).
T3 sequence (whole entry): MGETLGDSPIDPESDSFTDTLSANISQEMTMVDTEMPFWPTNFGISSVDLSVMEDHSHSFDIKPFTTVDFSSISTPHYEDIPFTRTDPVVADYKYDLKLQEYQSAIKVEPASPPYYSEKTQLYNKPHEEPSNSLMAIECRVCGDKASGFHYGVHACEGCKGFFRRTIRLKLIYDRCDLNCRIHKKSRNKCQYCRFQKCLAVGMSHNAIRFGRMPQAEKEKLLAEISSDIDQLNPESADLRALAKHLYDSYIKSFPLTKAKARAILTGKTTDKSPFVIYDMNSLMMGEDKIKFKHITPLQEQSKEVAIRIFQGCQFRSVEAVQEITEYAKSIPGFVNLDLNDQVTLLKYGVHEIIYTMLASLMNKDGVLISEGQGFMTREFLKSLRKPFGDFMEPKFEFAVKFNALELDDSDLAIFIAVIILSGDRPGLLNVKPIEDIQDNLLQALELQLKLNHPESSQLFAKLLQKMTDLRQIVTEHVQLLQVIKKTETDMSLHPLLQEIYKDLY
Assay type: functional
Method in brief: (§2)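 Cell-based Gal4-hybrid transactivation assay with a luciferase reporter for human PPARγ. Compounds were tested at 10 µM. Activation is expressed relative to 1 µM pioglitazone, which was set as 100% activation. Values are the mean and standard deviation of at least three independent experiments.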

Activity | Structure (SMILES)
138% | Cc1ccccc1OC(=O)C1C(c2ccccc2)C(C(=O)O)C1c1ccccc1 (stereo not given)
71% | CC(C)CCOC(=O)C1C(c2ccccc2)C(C(=O)O)C1c1ccccc1 (stereo not given)
123% | Cc1cccc(OC(=O)C2C(c3ccccc3)C(C(=O)O)C2c2ccccc2)c1 (stereo not given)
66% | CCCCCCOC(=O)C1C(c2ccccc2)C(C(=O)O)C1c1ccccc1 (stereo not given)
153% | CCCCCCCOC(=O)C1C(c2ccccc2)C(C(=O)O)C1c1ccccc1 (stereo not given)
100% | CCCCCCCCOC(=O)C1C(c2ccccc2)C(C(=O)O)C1c1ccccc1 (stereo not given)
23% | CCC(C)OC(=O)C1C(c2ccccc2)C(C(=O)O)C1c1ccccc1 (stereo not given)

Each molecule was assayed against T4, Peroxisome proliferator-activated receptor gamma (Homo sapiens, UniProt P37231) (assay: as §1).
T4 sequence (P37231 whole entry): T3 sequence (whole entry)
Assay type: functional
Method in brief: as §2

EC50 | Structure (SMILES)
Not Active | CC(C)OC(=O)C1C(c2ccccc2)C(C(=O)O)C1c1ccccc1 (stereo not given)
Not Active | O=C(O)C1C(c2ccccc2)C(C(=O)Oc2ccc(O)cc2)C1c1ccccc1 (stereo not given)
Not Active | COC(=O)C1C(c2ccccc2)C(C(=O)OC)C1c1ccccc1 (stereo not given)
Not Active | O=C(O)C1C(c2ccccc2)C(C(=O)OCCO)C1c1ccccc1 (stereo not given)
Not Active | COC(=O)C1C(c2ccccc2)C(C(=O)OCc2ccccc2)C1c1ccccc1 (stereo not given)
Not Active | O=C(O)C1C(c2ccccc2)C(C(=O)N2CCCCC2)C1c1ccccc1 (stereo not given)
Not Active | O=C(O)C1C(c2ccccc2)C(C(=O)O)C1c1ccccc1 (stereo not given)
Not Active | O=C(O)C1C(c2ccccc2)C(C(=O)N2CCOCC2)C1c1ccccc1 (stereo not given)
Not Active | O=C(O)C1C(c2ccccc2)C(C(=O)OCCCO)C1c1ccccc1 (stereo not given)

These molecules were tested against T4, Peroxisome proliferator-activated receptor gamma (assay: Agonist activity at human PPARgamma by Gal4 transactivation assay).
Assay type: functional
Method in brief: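 Human PPARγ Gal4-hybrid luciferase reporter transactivation assay. EC50 was calculated from concentration-response data, with maximum activation taken at the highest tested concentration.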

pEC50 | Structure (SMILES)
5.00 | Cc1ccccc1OC(=O)C1C(c2ccccc2)C(C(=O)O)C1c1ccccc1 (stereo not given)
5.32 | CC(C)CCOC(=O)C1C(c2ccccc2)C(C(=O)O)C1c1ccccc1 (stereo not given)
5.48 | Cc1cccc(OC(=O)C2C(c3ccccc3)C(C(=O)O)C2c2ccccc2)c1 (stereo not given)
5.44 | CCCCCCOC(=O)C1C(c2ccccc2)C(C(=O)O)C1c1ccccc1 (stereo not given)
5.07 | CCCCCCCOC(=O)C1C(c2ccccc2)C(C(=O)O)C1c1ccccc1 (stereo not given)
5.03 | CCCCCCCCOC(=O)C1C(c2ccccc2)C(C(=O)O)C1c1ccccc1 (stereo not given)
< 5.00 | CCC(C)OC(=O)C1C(c2ccccc2)C(C(=O)O)C1c1ccccc1 (stereo not given)
